Activity calls are given as the source filed them. The rule behind the calls is not given here.
Key:
MOLM-13 [1] = assay: Cytotoxicity against human MOLM13 cells assessed as cell growth inhibition after 4 days by WST-8 assay; format: functional, cell-based; settings: MOLM-13, 96 h
[2] = biological target: T1, Protein cereblon/Bromodomain-containing protein 4/Cullin-4A (Homo sapiens) (UniProt O60885+Q96SW2+Q13619); assay: Induction of cereblon/cullin 4A-mediated BRD4 degradation in human RS4:11 cells at 30 to 300 nM after 3 hrs by Western blot method; format: cell-based
How it was run: (§1)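 Western blot of RS4;11 cells (2 × 10⁶ cells/well) in RPMI 1640 with 10% FBS, 37 °C, 5% CO₂, used within three months of thawing. Compound exposure was 3 h or 24 h at the indicated concentrations. Cells were lysed in RIPA with protease inhibitors, and BRD2, BRD3 and BRD4 were detected with specific antibodies, with GAPDH as loading control.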

[3] = biological target: T2, Protein cereblon/Bromodomain-containing protein 3/Cullin-4A (Homo sapiens) (UniProt Q15059+Q96SW2+Q13619); assay: Induction of cereblon/cullin 4A-mediated BRD3 degradation in human RS4:11 cells at 30 to 300 nM after 3 hrs by Western blot method; format: cell-based; how it was run: as §1
T2 sequence (Q13619 whole entry, looked up): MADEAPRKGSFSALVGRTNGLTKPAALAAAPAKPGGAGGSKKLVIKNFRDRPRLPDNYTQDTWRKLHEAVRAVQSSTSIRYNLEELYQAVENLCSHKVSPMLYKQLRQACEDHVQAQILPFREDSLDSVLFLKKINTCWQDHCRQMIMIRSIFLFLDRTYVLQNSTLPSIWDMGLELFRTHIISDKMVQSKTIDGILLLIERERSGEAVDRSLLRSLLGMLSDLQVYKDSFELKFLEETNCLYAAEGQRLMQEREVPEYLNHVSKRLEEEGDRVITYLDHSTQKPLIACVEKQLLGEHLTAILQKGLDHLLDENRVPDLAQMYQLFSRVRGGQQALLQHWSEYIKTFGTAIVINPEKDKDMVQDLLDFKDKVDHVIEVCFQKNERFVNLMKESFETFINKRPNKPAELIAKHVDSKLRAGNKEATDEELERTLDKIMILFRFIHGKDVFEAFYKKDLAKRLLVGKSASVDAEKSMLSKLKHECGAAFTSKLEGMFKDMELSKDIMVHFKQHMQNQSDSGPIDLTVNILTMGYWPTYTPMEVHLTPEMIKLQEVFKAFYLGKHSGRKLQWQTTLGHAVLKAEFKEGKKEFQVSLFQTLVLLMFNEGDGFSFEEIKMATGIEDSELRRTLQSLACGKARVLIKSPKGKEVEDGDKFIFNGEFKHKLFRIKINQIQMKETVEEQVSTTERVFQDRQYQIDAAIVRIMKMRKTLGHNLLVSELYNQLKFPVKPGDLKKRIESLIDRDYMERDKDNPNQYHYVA
T2 sequence (Q15059 whole entry, looked up): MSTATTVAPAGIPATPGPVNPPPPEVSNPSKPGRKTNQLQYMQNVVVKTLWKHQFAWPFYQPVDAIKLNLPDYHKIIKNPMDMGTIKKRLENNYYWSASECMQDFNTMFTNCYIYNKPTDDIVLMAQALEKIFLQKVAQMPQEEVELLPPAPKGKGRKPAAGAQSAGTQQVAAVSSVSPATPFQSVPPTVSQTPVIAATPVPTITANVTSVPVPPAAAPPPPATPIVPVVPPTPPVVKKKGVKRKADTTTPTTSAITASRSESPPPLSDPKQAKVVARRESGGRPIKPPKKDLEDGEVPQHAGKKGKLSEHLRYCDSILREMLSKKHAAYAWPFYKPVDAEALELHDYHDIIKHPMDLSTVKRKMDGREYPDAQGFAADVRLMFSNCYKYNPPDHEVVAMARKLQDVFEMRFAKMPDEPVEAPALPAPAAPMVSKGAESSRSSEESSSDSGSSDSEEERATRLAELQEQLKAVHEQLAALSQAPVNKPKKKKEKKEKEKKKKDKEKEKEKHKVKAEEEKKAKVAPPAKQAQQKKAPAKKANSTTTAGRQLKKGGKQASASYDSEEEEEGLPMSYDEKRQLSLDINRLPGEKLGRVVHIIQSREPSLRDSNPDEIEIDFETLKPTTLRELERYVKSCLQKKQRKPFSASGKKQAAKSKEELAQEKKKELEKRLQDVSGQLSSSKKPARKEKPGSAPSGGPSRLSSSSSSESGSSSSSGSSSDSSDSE
T2 sequence (Q96SW2 whole entry, looked up): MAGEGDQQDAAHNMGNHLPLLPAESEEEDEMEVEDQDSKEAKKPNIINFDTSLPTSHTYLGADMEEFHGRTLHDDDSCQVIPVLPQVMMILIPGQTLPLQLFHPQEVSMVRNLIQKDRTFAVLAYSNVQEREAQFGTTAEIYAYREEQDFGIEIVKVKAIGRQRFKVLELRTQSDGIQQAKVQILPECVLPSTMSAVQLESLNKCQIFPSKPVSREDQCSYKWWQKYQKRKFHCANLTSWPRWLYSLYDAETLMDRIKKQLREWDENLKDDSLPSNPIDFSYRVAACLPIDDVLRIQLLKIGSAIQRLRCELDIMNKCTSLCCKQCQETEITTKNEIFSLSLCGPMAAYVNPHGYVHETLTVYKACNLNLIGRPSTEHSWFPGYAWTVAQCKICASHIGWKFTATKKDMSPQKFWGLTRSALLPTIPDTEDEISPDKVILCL

[4] = biological target: T3, Protein cereblon/Bromodomain-containing protein 2/Cullin-4A (Homo sapiens) (UniProt P25440+Q96SW2+Q13619); assay: Induction of cereblon/cullin 4A-mediated BRD2 degradation in human RS4:11 cells at 30 to 300 nM after 3 hrs by Western blot method; format: cell-based
T3 sequence (P25440 whole entry, looked up): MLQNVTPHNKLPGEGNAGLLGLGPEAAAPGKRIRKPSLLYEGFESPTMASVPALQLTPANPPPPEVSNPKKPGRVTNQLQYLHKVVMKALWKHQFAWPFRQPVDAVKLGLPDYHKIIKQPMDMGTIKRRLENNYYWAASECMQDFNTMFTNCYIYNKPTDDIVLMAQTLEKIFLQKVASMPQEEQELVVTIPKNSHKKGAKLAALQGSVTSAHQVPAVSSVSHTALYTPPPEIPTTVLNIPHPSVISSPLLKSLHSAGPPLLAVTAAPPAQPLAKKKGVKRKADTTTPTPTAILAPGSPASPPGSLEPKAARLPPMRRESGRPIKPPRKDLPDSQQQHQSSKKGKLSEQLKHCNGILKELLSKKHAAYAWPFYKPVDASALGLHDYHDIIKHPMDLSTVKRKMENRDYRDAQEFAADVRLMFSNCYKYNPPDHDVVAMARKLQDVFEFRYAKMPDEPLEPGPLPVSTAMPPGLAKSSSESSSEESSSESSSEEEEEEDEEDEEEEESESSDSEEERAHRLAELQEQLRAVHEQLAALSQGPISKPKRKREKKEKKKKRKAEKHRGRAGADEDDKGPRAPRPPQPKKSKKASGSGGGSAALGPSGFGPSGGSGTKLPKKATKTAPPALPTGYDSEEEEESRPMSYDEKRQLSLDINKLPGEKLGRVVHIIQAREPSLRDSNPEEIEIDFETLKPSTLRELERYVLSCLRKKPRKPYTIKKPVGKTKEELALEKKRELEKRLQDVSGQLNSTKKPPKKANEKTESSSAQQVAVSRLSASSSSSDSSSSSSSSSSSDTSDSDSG
T3 sequence (Q13619 whole entry, looked up): as the sequence (Q13619 whole entry, looked up) above
T3 sequence (Q96SW2 whole entry, looked up): as the sequence (Q96SW2 whole entry, looked up) above
How it was run: (§2)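 RS4;11 cells (2 × 10⁶/well) treated for 3 h at the indicated concentrations. Lysed in RIPA with protease inhibitors and immunoblotted for BRD2, BRD3 and BRD4 with specific antibodies.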

RS4-11 [5] = assay: Cytotoxicity against human RS4:11 cells assessed as cell growth inhibition after 4 days by WST-8 assay; format: functional, cell-based; settings: RS4-11, 96 h
[6] = biological target: T3, Protein cereblon/Bromodomain-containing protein 2/Cullin-4A (Homo sapiens); assay: Induction of cereblon/cullin 4A-mediated BRD2 degradation in human MOLM13 cells after 3 hrs by Western blot method; format: cell-based
[7] = biological target: T2, Protein cereblon/Bromodomain-containing protein 3/Cullin-4A (Homo sapiens); assay: Induction of cereblon/cullin 4A-mediated BRD3 degradation in human MOLM13 cells after 3 hrs by Western blot method; format: cell-based
[8] = biological target: T1, Protein cereblon/Bromodomain-containing protein 4/Cullin-4A (Homo sapiens); assay: Induction of cereblon/cullin 4A-mediated BRD4 degradation in human MOLM13 cells after 3 hrs by Western blot method; format: cell-based
[9] = biological target: T1, Protein cereblon/Bromodomain-containing protein 4/Cullin-4A (Homo sapiens); assay: Induction of cereblon/cullin 4A-mediated BRD4 degradation in human RS4:11 cells at 30 to 1000 nM after 3 hrs by Western blot method; format: cell-based; how it was run: as §1
[10] = biological target: T2, Protein cereblon/Bromodomain-containing protein 3/Cullin-4A (Homo sapiens); assay: Induction of cereblon/cullin 4A-mediated BRD3 degradation in human RS4:11 cells at 30 to 1000 nM after 3 hrs by Western blot method; format: cell-based; how it was run: as §1
[11] = biological target: T3, Protein cereblon/Bromodomain-containing protein 2/Cullin-4A (Homo sapiens); assay: Induction of cereblon/cullin 4A-mediated BRD2 degradation in human RS4:11 cells at 30 to 1000 nM after 3 hrs by Western blot method; format: cell-based; how it was run: as §2
[12] = biological target: T3, Protein cereblon/Bromodomain-containing protein 2/Cullin-4A (Homo sapiens); assay: Induction of cereblon/cullin 4A-mediated BRD2 degradation in human RS4:11 cells at 3 to 30 nM after 3 hrs by Western blot method; format: cell-based; how it was run: as §2
[13] = biological target: T2, Protein cereblon/Bromodomain-containing protein 3/Cullin-4A (Homo sapiens); assay: Induction of cereblon/cullin 4A-mediated BRD3 degradation in human RS4:11 cells at 3 to 30 nM after 3 hrs by Western blot method; format: cell-based; how it was run: as §1
[14] = biological target: T4, Bromodomain-containing protein 2 (Homo sapiens, UniProt P25440); assay: Inhibition of FAM-labeled ZBA248 binding to recombinant N-terminal His6-tagged BRD2 bromodomain 1 (72 to 205 residues) (unknown origin) expressed in Escherichia coli Rosetta2 DE3 after 30 mins by fluorescence polarization assay
T4 sequence (P25440 whole entry, the tested form may be a part): as the sequence (P25440 whole entry, looked up) above

[15] = biological target: T4, Bromodomain-containing protein 2; assay: Inhibition of FAM-labeled ZBA248 binding to recombinant N-terminal His6-tagged BRD2 bromodomain 2 (349 to 460 residues) (unknown origin) expressed in Escherichia coli Rosetta2 DE3 after 30 mins by fluorescence polarization assay
[16] = biological target: T5, Bromodomain-containing protein 3 (Homo sapiens, UniProt Q15059); assay: Inhibition of FAM-labeled ZBA248 binding to recombinant N-terminal His6-tagged BRD3 bromodomain 1 (24 to 144 residues) (unknown origin) expressed in Escherichia coli Rosetta2 DE3 after 30 mins by fluorescence polarization assay
T5 sequence (Q15059 whole entry, the tested form may be a part): as the sequence (Q15059 whole entry, looked up) above

[17] = biological target: T5, Bromodomain-containing protein 3; assay: Inhibition of FAM-labeled ZBA248 binding to recombinant N-terminal His6-tagged BRD3 bromodomain 2 (306 to 417residues) (unknown origin) expressed in Escherichia coli Rosetta2 DE3 after 30 mins by fluorescence polarization assay
[18] = biological target: T6, Bromodomain-containing protein 4 (Homo sapiens, UniProt O60885); assay: Inhibition of FAM-labeled ZBA248 binding to recombinant N-terminal His6-tagged BRD4 bromodomain 1 (44 to 168 residues) (unknown origin) expressed in Escherichia coli Rosetta2 DE3 after 30 mins by fluorescence polarization assay
[19] = biological target: T6, Bromodomain-containing protein 4; assay: Inhibition of FAM-labeled ZBA248 binding to recombinant N-terminal His6-tagged BRD4 bromodomain 2 (333 to 460 residues) (unknown origin) expressed in Escherichia coli Rosetta2 DE3 after 30 mins by fluorescence polarization assay
[20] = biological target: T1, Protein cereblon/Bromodomain-containing protein 4/Cullin-4A (Homo sapiens); assay: Induction of cereblon/cullin 4A-mediated BRD4 degradation in human RS4:11 cells at 30 to 1000 nM after 24 hrs by Western blot method; format: cell-based; how it was run: as §1
[21] = biological target: T3, Protein cereblon/Bromodomain-containing protein 2/Cullin-4A (Homo sapiens); assay: Induction of cereblon/cullin 4A-mediated BRD2 degradation in human RS4:11 cells at 30 to 1000 nM after 24 hrs by Western blot method; format: cell-based
How it was run: (§3)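 RS4;11 cells (2 × 10⁶/well) treated for 24 h at the indicated concentrations. Lysed in RIPA with protease inhibitors and immunoblotted for BRD2, BRD3, BRD4, c-Myc and PARP, with GAPDH as loading control.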

[22] = biological target: T2, Protein cereblon/Bromodomain-containing protein 3/Cullin-4A (Homo sapiens); assay: Induction of cereblon/cullin 4A-mediated BRD3 degradation in human RS4:11 cells at 30 to 1000 nM after 24 hrs by Western blot method; format: cell-based; how it was run: as §1
[23] = biological target: T2, Protein cereblon/Bromodomain-containing protein 3/Cullin-4A (Homo sapiens); assay: Induction of cereblon/cullin 4A-mediated BRD3 degradation in human RS4:11 cells at 100 to 300 nM after 3 hrs by Western blot method; format: cell-based; how it was run: as §2
[24] = biological target: T1, Protein cereblon/Bromodomain-containing protein 4/Cullin-4A (Homo sapiens); assay: Induction of cereblon/cullin 4A-mediated BRD4 degradation in human RS4:11 cells at 100 to 300 nM after 3 hrs by Western blot method; format: cell-based; how it was run: as §1
[25] = biological target: T3, Protein cereblon/Bromodomain-containing protein 2/Cullin-4A (Homo sapiens); assay: Induction of cereblon/cullin 4A-mediated BRD2 degradation in human RS4:11 cells at 100 to 300 nM after 3 hrs by Western blot method; format: cell-based; how it was run: as §2
RS4-11 [26] = assay: Induction of cell cycle arrest in human RS4:11 cells after 24 hrs by propidium iodide staining based flow cytometry; format: functional
How it was run: (§4)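 RS4;11 or MOLM-13 cells treated with compound for 24 h, then analyzed by flow cytometry. Cell cycle read by propidium iodide staining and apoptosis by annexin V/propidium iodide staining.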

MOLM-13 [27] = assay: Induction of cell cycle arrest in human MOLM13 cells after 24 hrs by propidium iodide staining based flow cytometry; format: functional; how it was run: as §4
RS4-11 [28] = assay: Induction of apoptosis in human RS4:11 cells at 30 to 300 nM after 24 hrs by Annexin-V/propidium iodide staining based flow cytometry; format: functional, cell-based; how it was run: as §4
MOLM-13 [29] = assay: Induction of apoptosis in human MOLM13 cells at 30 to 300 nM after 24 hrs by Annexin-V/propidium iodide staining based flow cytometry; format: functional, cell-based; how it was run: as §4
Homo sapiens = species: Homo sapiens; assay: Induction of cereblon/cullin 4A-mediated BET degradation in human RS4:11 cells assessed as downregulation of c-myc protein level at 300 to 1000 nM after 24 hrs by Western blot method; format: cell-based; how it was run: as §3
[30] = biological target: T1, Protein cereblon/Bromodomain-containing protein 4/Cullin-4A (Homo sapiens); assay: Induction of cereblon/cullin 4A-mediated BRD4 degradation in human RS4:11 cells at 3 to 10 nM after 3 hrs by Western blot method; format: cell-based; how it was run: as §1
[31] = biological target: T2, Protein cereblon/Bromodomain-containing protein 3/Cullin-4A (Homo sapiens); assay: Induction of cereblon/cullin 4A-mediated BRD3 degradation in human RS4:11 cells at 3 to 10 nM after 3 hrs by Western blot method; format: cell-based; how it was run: as §1
[32] = biological target: T3, Protein cereblon/Bromodomain-containing protein 2/Cullin-4A (Homo sapiens); assay: Induction of cereblon/cullin 4A-mediated BRD2 degradation in human RS4:11 cells at 3 to 10 nM after 3 hrs by Western blot method; format: cell-based; how it was run: as §2

Structure (SMILES): Cc1sc2c(c1C)C(c1ccc(Cl)cc1)=N[C@@H](CC(=O)NCCCCNC(=O)COc1cccc3c1C(=O)N(C1CCC(=O)NC1=O)C3=O)c1nnc(C)n1-2 (stereo partly drawn)
- IC50 (MOLM-13 [1]): 657 nM
- Activity [2]: Active
- Activity [3]: Active
- Activity [4]: Active

Structure (SMILES): CCn1nc(C2CC2)cc1Nc1nc(C(=O)NCCCCCNc2cccc3c2C(=O)N(C2CCC(=O)NC2=O)C3=O)nc2[nH]c3cc(-c4c(C)noc4C)c(OC)cc3c12 (stereo not drawn)
- IC50 (RS4-11 [5]): 0.14 nM
- IC50 (MOLM-13 [1]): 2.1 nM
- Activity [6]: Active
- Activity [7]: Active
- Activity [8]: Active

Structure (SMILES): CCn1nc(C2CC2)cc1Nc1nc(C(=O)NCCCCCc2cccc3c2CN(C2CCC(=O)N(C)C2=O)C3=O)nc2[nH]c3cc(-c4c(C)noc4C)c(OC)cc3c12 (stereo not drawn)
- IC50 (RS4-11 [5]): 35.1 nM
- IC50 (MOLM-13 [1]): 83.4 nM
- Activity [9]: inactive
- Activity [10]: inactive
- Activity [11]: inactive

Structure (SMILES): Cc1sc2c(c1C)C(c1ccc(Cl)cc1)=N[C@@H](CC(=O)Nc1ccc(OCCOCCOCCOCCNc3cccc4c3C(=O)N(C3CCC(=O)NC3=O)C4=O)cc1)c1nnc(C)n1-2 (stereo partly drawn)
- Activity [12]: Active
- Activity [13]: Active

Structure (SMILES): CCn1nc(C2CC2)cc1Nc1nc(C(=O)NC)nc2[nH]c3cc(-c4c(C)noc4C)c(OC)cc3c12
- IC50 [14]: 3.1 nM
- Ki [14]: 0.9 nM
- IC50 [15]: 3.9 nM
- Ki [15]: 0.27 nM
- IC50 [16]: 6.6 nM
- Ki [16]: 0.18 nM
- IC50 [17]: 1.9 nM
- Ki [17]: 0.21 nM
- IC50 [18]: 7 nM
- Ki [18]: 0.5 nM
- IC50 [19]: 7 nM
- Ki [19]: 1 nM
- IC50 (RS4-11 [5]): 24.1 nM
- IC50 (MOLM-13 [1]): 25.6 nM
- Activity [20]: inactive
- Activity [21]: inactive
- Activity [22]: inactive
- Activity [23]: inactive
- Activity [24]: inactive
- Activity [25]: inactive
- Activity (RS4-11 [26]): Dose-dependent effect
- Activity (MOLM-13 [27]): Dose-dependent effect
- Activity (RS4-11 [28]): inactive
- Activity (MOLM-13 [29]): inactive
- Activity (Homo sapiens): Active

Structure (SMILES): CCn1nc(C2CC2)cc1Nc1nc(C(=O)NCCCCNC(=O)COc2cccc3c2C(=O)N(C2CCC(=O)NC2=O)C3=O)nc2[nH]c3cc(-c4c(C)noc4C)c(OC)cc3c12 (stereo not drawn)
- IC50 (RS4-11 [5]): 4.3 nM
- IC50 (MOLM-13 [1]): 45.5 nM
- Activity [30]: Active
- Activity [31]: Active
- Activity [32]: Active

Structure (SMILES): CNC(=O)c1ncc2c(n1)[nH]c1cc(-c3c(C)noc3C)c(OC)cc12
- IC50 [14]: 218 nM
- Ki [14]: 101 nM
- IC50 [15]: 224 nM
- Ki [15]: 57.3 nM
- IC50 [16]: 294 nM
- Ki [16]: 82.1 nM
- IC50 [17]: 189 nM
- Ki [17]: 42.4 nM
- IC50 [18]: 484 nM
- Ki [18]: 152 nM
- IC50 [19]: 630 nM
- Ki [19]: 205 nM

Structure (SMILES): CCn1nc(C2CC2)cc1Nc1nc(C(=O)NCCCCCCCNc2cccc3c2C(=O)N(C2CCC(=O)NC2=O)C3=O)nc2[nH]c3cc(-c4c(C)noc4C)c(OC)cc3c12 (stereo not drawn)
- IC50 (RS4-11 [5]): 0.2 nM
- IC50 (MOLM-13 [1]): 1.2 nM
- Activity [6]: Active
- Activity [7]: Active
- Activity [8]: Active

Source: ChEMBL document CHEMBL4219021, “Discovery of a Small-Molecule Degrader of Bromodomain and Extra-Terminal (BET) Proteins with Picomolar Cellular Potencies and Capable of Achieving Tumor Regression” (J Med Chem, 2018)
